TDP2 absorb – blocks human TDP2 phosphodiesterase activity | recombinant TDP2, T5PNP hydrolysis, p-nitrophenol absorbance 415 nm | AID 720702 | 0.34% of 370,000 active | inhibition, % at 12.8 µM;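 active = inhibition above the mean of all tested compounds plus 3 SD, set per campaign, cut at about 25% in these data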;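 also: 0% = DMSO with enzyme and 100% = buffer with substrate but no TDP2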
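Evaluation: % inhibition relative to enzyme-containing and enzyme-free wells. Material: recombinant human TDP2. Benchmarks: enzyme-free and DMSO wells. Timing: enzyme reaction with compound for 2 h at 37 °C. Compound dosing: 12.8 µM only. Measured by: p-Nitrophenol epi absorbance. Reagent: T5PNP substrate at 5 mM, a TopII-DNA adduct mimic. Replication: single well per compound.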
PP1 inh – PP1-alpha (human) inhibition in PP5 counter-screen; AID 2235; 0.9% of 320,000 active; purified PP1alpha, OMFP fluorescence; inhibition, % at 6.7 µM;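 active = inhibition above the mean inhibition of all tested compounds plus 3 SD, computed separately for each screening campaign, cut at about 15% in these data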
PP5 inh – inhibitors of human protein phosphatase 5 (PP5); purified PP5c, OMFP substrate fluorescence; P53041; 0.18% of 320,000 active; inhibition, % at 6.7 µM; AID 1987;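 active = inhibition above the campaign's mean inhibition across all tested compounds plus 3 SD, cut at about 9.5% in these data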;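 also: 0% = DMSO only and 100% = 100 µM cantharidin control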
Target sequence (P53041 whole entry, looked up): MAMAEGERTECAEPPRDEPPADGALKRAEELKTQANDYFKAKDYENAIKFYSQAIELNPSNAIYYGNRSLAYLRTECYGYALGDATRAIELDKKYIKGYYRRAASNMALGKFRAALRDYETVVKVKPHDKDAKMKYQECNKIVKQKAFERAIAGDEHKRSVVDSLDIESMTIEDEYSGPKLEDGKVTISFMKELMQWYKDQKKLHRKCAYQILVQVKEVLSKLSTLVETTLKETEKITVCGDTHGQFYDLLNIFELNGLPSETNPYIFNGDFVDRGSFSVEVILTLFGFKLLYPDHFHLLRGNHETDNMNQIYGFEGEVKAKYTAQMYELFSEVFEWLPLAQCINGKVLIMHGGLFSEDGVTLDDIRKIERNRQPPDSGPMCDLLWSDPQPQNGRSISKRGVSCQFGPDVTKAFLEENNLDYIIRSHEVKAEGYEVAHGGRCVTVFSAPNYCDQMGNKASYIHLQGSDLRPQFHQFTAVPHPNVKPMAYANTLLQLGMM
GSTO1 counter – counter-screen for RBBP9 inhibitors: inhibitors of human GSTO1. P78417. recombinant GSTO1, activity-based probe fluorescence polarization. inhibition, % at 5.96 µM. 1.1% of 300,000 active;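 active = inhibition above the campaign mean inhibition plus 3 SD, cut at about 35% in these data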;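 also: 0% = GSTO1-1 with DMSO and 100% = wells lacking GSTO1-1 enzyme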
Target sequence (P78417 whole entry, looked up): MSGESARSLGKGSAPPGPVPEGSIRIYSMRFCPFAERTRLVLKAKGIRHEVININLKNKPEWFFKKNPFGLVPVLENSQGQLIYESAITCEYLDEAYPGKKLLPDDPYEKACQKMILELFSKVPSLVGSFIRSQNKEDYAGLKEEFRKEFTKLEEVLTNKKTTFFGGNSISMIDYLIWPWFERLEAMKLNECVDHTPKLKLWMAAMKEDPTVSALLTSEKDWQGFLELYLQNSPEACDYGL
Apaf1 inhib – blocks human Apaf-1 apoptosome activity | reconstituted apoptosome caspase-3 activity, DEVD-Rh110 fluorescence | inhibition, % at 20 µM | 0.71% of 330,000 active; active = inhibition of at least 40% at 20 µM;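 also: plate controls were DMSO wells for no effect and DEVD-CHO caspase inhibitor wells for full effect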
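Material: reconstituted apoptosome with Apaf-1, cytochrome c, caspase-9, procaspase-3, dATP / Buffer or medium: pH 7.5 Hepes buffer with CHAPS, BSA, DTT / Also added: cytochrome c with DEVD-Rh110 / Schedule: compound with Apaf-1, dATP, procaspase-3 30 min, then 50 min reaction, room temperature / Technique: rhodamine 110 fluorescence at Ex 480/Em 540 nm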
PP5 conf – confirmation of human PP5 phosphatase inhibitors | shares compounds with PP5 inh | Purified PP5, fluorogenic phosphatase substrate, fluorescence | inhibition, % at 6.7 µM | 22% of 460 active; in the data active = inhibition above about 9.5%
PP1 inh counter – inhibits human PP1 phosphatase in PP5 counter-screen; shares compounds with PP5 inh; AID 2355; PP1 enzyme, fluorescent phosphatase substrate; inhibition, % at 6.7 µM; 4% of 460 active; in the data active = inhibition above about 16%
PP1 inh confirm – confirmation of human PP1 phosphatase inhibitors | shares compounds with PP1 inh | purified PP1alpha, OMFP substrate fluorescence | inhibition, % at 6.7 µM | 52% of 1,900 active;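 active = mean PP1 inhibition above a set limit taken from the earlier primary screen, cut at about 15% in these data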
PP5 inh counter – counter-screen for PP1 inhibitors: human PP5 phosphatase inhibition. shares compounds with PP1 inh. AID 2360. 4% of 1,900 active. purified PP5c, OMFP fluorescence. inhibition, % at 6.7 µM;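 active = mean PP5 inhibition over triplicate wells above about 9.5% taken from the earlier PP1 screen, limit read from the data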
Apaf-1 inh conf – Apaf-1 inhibition, single-dose confirmed; shares compounds with Apaf1 inhib; reconstituted apoptosome, caspase-3 DEVD-Rh110 fluorescence; inhibition, % at 20 µM; 25% of 1,800 active;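 active = mean inhibition of at least 40% at 20 µM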;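 also: plate controls were DMSO wells for no effect and DEVD-CHO caspase inhibitor control wells for full effect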
Rh110 interf inh – interferes with Rh110 fluorescence, flagging false Apaf-1 inhibitors | AID 504615 | shares compounds with Apaf1 inhib | Rh110 fluorescence interference, quenched caspase reaction | activation (fluorescence interference), % at 20 µM | 1,800 tested, under 10 active;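 active = signal rise of 40% or more at 20 µM, treated as a fluorescence artifact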
Apaf1 inh interf – shows fluorescence interference in the Apaf-1 inhibitor assay format. shares compounds with Apaf1 inhib. fluorescence interference counterscreen, Apaf-1 assay format. IC50, µM. 460 tested, under 10 active. AID 588538; call rule not given here
TDP2 confirm – human TDP2 inhibition, confirmation. shares compounds with TDP2 absorb. recombinant human TDP2, absorbance read-out. inhibition, % at 12.8 µM. 22% of 1,100 active; in the data active = inhibition above about 25%;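 also: 0% = vehicle with enzyme and 100% = no enzyme buffer only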
The depositor's hits bear a star; x = no result shown. In the library only some 2.1% were active in any assay of this set; here they are far more common.

SMILES	TDP2 absorb	PP1 inh	PP5 inh	GSTO1 counter	Apaf1 inhib	PP5 conf	PP1 inh counter	Apaf-1 inh conf	Rh110 interf inh	others
CC(C)=CCC/C(C)=C/CNCC(=O)N1c2ccccc2[C@]2(c3ccccc3)C[C@@H]3C(=O)N(C/C=C(\C)CCC=C(C)C)CC(=O)N3[C@H]12	2.2	x	x	x	x	x	x	x	x
COc1ccc(/C=N/Nc2cc(N3CCCC3)nc(N3CCCC3)n2)cc1	-7.0	6.3	16.0*	36.5*	93.4*	33.5*	17.5*	96.3*	5.2	Apaf1 inh interf=>100
C#CCN(C1CC1)S(=O)(=O)c1ccccc1Br	6.1	x	x	x	x	x	x	x	x
COc1ccccc1CNC(=O)COc1cc(O)c2c(c1)OC(C)(C)CC2=O	-3.4	x	x	x	x	x	x	x	x
CC(=O)c1ccc([C@H](O)[C@H](C)C(=O)N(C)c2ccccc2)cc1	4.0	x	x	x	x	x	x	x	x
Cc1ccc(NC(=S)NNC(=O)CSc2nc3ccccc3c(=O)n2-c2ccc(Cl)cc2)cc1	-4.3	x	x	x	x	x	x	x	x
O=C(NC1(O)C(=O)c2ccccc2C1=O)c1c(Cl)cccc1Cl	71.2*	2.8	16.4*	79.4*	96.1*	41.5*	7.4	97.4*	4.2	Apaf1 inh interf=>100;TDP2 confirm=79.3*
O=C(NCC1CCCO1)c1cc2c([nH]c3ccccc32)c(-c2cccc(Cl)c2)n1 (centres undefined)	x	10.5	10.9*	-38.3	3.7	2.7	6.3	x	x
CC(=O)Nc1ccc(Br)c(Cl)c1	2.1	-1.8	11.3*	1.9	14.1	-6.5	-6.2	x	x
O=C(O)/C=C/C(=O)Nc1ccc(C(=O)c2ccccc2)cc1	5.7	1.8	-0.4	-10.5	3.5	x	x	x	x
CC1CCN(C(=O)Cn2nc(C(F)(F)F)c3c2CCCC3)CC1	-4.0	34.2*	-2.0	0.8	14.5	x	x	x	x	PP1 inh confirm=-3.5;PP5 inh counter=-3.9
CC(=O)C(C(C)=O)C1(O)C(=O)c2ccccc2C1=O	44.4*	3.4	14.3*	74.8*	86.0*	38.4*	3.3	87.4*	-2.1	Apaf1 inh interf=>100;TDP2 confirm=68.2*
Oc1cccc(/C=N/Nc2cc(N3CCCC3)nc(N3CCCC3)n2)c1	-5.7	2.7	16.3*	35.6*	96.9*	37.2*	10.1	98.5*	11.0	Apaf1 inh interf=>100
CCCN(CC1CC1)c1c2c(nc3ncnn13)CCCC2	-2.1	x	x	x	x	x	x	x	x
COC(=O)CCC(=O)OC1(C)C(=O)C=C2C=C(C3CC3)N(CC3CC3)C=C2C1=O (centres undefined)	28.0*	0.5	11.8*	33.0	56.8*	37.2*	13.8	36.6	2.6	TDP2 confirm=11.5
CSCCC(NC(=O)COc1ccccc1)C(=O)N(C)CC(=O)Nc1c(C)cccc1C (centres undefined)	6.2	21.4*	-0.3	2.9	3.0	x	x	x	x	PP1 inh confirm=-4.6;PP5 inh counter=-4.2
CCCCN(CC)c1nc(N)c2c(N)nc(OCC)cc2c1C#N	-9.8	4.8	11.9*	15.0	97.8*	25.0*	2.3	15.5	11.4
CCOC(=O)C(=O)N(C)c1c(CC)nc2c(OCCC3CCCCC3)cccn12	2.3	x	x	x	x	x	x	x	x
CCOC(=O)C1=C(C)OC2(O)c3ccccc3C(=O)C12O (centres undefined)	69.9*	2.3	12.2*	73.6*	88.5*	40.6*	13.1	98.0*	5.7	Apaf1 inh interf=>100;TDP2 confirm=81.2*
CC(=O)N1CCN(c2ccc(N3CCN(C(C)=O)[C@@H](C)C3)c(C)c2)[C@H](C)C1	1.6	x	x	x	x	x	x	x	x
Oc1ccc(/C=N/Nc2cc(N3CCCC3)nc(N3CCCC3)n2)cc1	-0.2	3.4	15.5*	4.3	97.4*	36.9*	13.7	99.7*	11.6	Apaf1 inh interf=>100
CCOC(=O)c1sc2cc([N+](=O)[O-])cc(SCCO)c2c1N	11.0	0.1	0.7	2.2	-7.0	x	x	x	x
C=CCCC1CN(CC=C)S(=O)(=O)c2c(F)cccc2O1 (centres undefined)	5.8	x	x	x	x	x	x	x	x
CCOC(=O)CSc1nc(-c2ccccn2)ncc1OC	5.1	5.7	-0.5	-3.7	-0.3	x	x	x	x
CCCC[C@@H]1CNCCN1CCc1cc(C(F)(F)F)cc(C(F)(F)F)c1	-21.2	3.1	1.2	1.2	18.8	x	x	x	x
SMILES	TDP2 absorb	PP1 inh	PP5 inh	GSTO1 counter	Apaf1 inhib	PP5 conf	PP1 inh counter	Apaf-1 inh conf	Rh110 interf inh	others
Cc1ccc(Sc2ccc(N)cn2)cc1	-11.4	2.1	13.7*	7.7	-0.1	-4.3	-3.1	x	x
O=C(NCc1ccccc1)C1(C(=O)C2CC2)CC(c2ccccc2C(F)(F)F)=NO1 (centres undefined)	-0.1	x	x	x	x	x	x	x	x
COc1ccc(NC(=O)NNC(=O)c2ccc(-c3ccccc3)cc2)c(OC)c1	6.4	x	x	x	21.5	x	x	x	x
O=C(CN1CCOCC1)N1CCCc2ccccc21	10.9	-3.4	3.0	2.8	-6.9	x	x	x	x
Cc1ccc(C(=O)C2CCN(CC(=O)N(C)C3CCCCC3)CC2)cc1	8.2	x	x	x	x	x	x	x	x
O=C1Nc2ccccc2CCc2ccccc21	10.9	2.0	-1.7	x	-7.8	x	x	x	x
COc1ccc(C(=O)c2nccc3cc(OC)c(OC)cc23)cc1OC	x	2.5	13.1*	x	83.6*	48.0*	7.3	43.6*	-3.5	Apaf1 inh interf=>100
C[C@@H]1CN([C@@H](C)CO)C(=O)CCCn2cc(nn2)CO[C@H]1CN(C)S(=O)(=O)c1cn(C)cn1	-7.0	x	x	x	x	x	x	x	x
O=C(NCCc1ccccn1)c1cc(-c2cccc3ccccc23)nc2ccccc12	2.3	1.6	21.0*	-2.1	11.8	-2.8	-3.0	x	x
CCCOc1cc2c(C#N)c(N3CCCC3)nc(N)c2c(N)n1	2.3	4.2	11.4*	5.3	97.6*	37.9*	3.3	73.5*	2.6	Apaf1 inh interf=>100
COC(=O)CCC(=O)OC1(C)C(=O)C=C2C=C(C3CC3)N(C3CCCC3)C=C2C1=O (centres undefined)	24.1	3.2	11.5*	26.4	67.5*	31.7*	7.4	38.3	7.8
Cc1ccc(C(=O)NC2CCCCN(C(C)C)C2=O)cc1 (centres undefined)	1.4	x	x	x	x	x	x	x	x
Cc1cc(C)c2sc(N(CCCN(C)C)C(=O)c3ccc(S(=O)(=O)N(C)Cc4ccccc4)cc3)nc2c1	-11.2	10.0	2.4	1.1	36.7	x	x	x	x

Screening data from PubChem BioAssay.
